We go through two molecules from ChEMBL document CHEMBL4033676, “Design, synthesis and biological evaluation of 3,4-dihydro-2(1H)-quinoline-O-alkylamine derivatives as new multipotent cholinesterase/monoamine oxidase inhibitors for the treatment of Alzheimer's disease” (Bioorg Med Chem, 2017).

For data set [1], the target named is Acetylcholinesterase (Electrophorus electricus) (UniProt O42275). The data set can be described thus: Inhibition of electric eel AChE at 25 uM using acetylthiocholine chloride as substrate after 15 mins by Ellman's method relative to control. A general note: Ellman's reagent forms a yellow product with free thiols.
Sequence of Acetylcholinesterase (Electrophorus electricus) (O42275 24-633 limits assumed): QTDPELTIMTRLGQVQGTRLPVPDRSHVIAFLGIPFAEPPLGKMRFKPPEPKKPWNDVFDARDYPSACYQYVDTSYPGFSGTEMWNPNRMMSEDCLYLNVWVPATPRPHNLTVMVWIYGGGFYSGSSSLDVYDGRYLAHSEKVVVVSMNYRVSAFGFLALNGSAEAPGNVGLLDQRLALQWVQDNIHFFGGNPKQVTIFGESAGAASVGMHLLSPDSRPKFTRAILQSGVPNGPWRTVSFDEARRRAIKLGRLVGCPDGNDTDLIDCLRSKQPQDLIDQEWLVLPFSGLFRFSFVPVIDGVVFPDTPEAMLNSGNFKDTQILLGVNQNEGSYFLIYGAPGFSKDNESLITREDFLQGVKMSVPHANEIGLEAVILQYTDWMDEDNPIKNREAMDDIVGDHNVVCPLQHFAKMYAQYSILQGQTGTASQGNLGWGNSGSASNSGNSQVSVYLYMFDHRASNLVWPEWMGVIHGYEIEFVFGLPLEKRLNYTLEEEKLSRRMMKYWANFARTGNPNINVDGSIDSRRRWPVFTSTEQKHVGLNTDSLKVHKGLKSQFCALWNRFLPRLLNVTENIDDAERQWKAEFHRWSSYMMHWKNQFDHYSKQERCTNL
Data set [2] addresses Cholinesterase (Equus caballus) (UniProt P81908). Put plainly: Inhibition of equine serum BuChE at 25 uM using butyrylthiocholine chloride as substrate after 15 mins by Ellman's method relative to control.
Data set [3] deals with T1, Acetylcholinesterase (Rattus norvegicus) (UniProt P37136).
T1 sequence (whole entry): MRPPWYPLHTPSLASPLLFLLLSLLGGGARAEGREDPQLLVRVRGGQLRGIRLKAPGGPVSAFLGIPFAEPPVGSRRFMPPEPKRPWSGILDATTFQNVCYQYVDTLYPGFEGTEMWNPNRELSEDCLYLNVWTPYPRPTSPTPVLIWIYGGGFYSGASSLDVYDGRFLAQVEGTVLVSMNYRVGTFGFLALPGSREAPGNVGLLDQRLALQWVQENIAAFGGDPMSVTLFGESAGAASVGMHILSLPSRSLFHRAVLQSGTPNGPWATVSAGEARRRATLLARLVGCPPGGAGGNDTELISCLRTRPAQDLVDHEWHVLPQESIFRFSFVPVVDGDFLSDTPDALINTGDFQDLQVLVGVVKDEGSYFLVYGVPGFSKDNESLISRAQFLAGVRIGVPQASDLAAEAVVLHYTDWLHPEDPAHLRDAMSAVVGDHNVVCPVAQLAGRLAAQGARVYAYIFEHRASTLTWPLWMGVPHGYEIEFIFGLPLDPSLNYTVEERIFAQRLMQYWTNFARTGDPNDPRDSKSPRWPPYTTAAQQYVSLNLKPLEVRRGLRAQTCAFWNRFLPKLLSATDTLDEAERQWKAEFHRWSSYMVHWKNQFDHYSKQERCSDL
The settings on record: at 25 µM.

The species named for data set [4] is Rattus norvegicus. The data set can be described thus: Inhibition of rat serum BuChE at 25 uM using butyrylthiocholine chloride as substrate after 15 mins by Ellman's method relative to control.
Data set [5] is filed under the species Homo sapiens. Put plainly: Selectivity index, ratio of IC50 for recombinant human MAO-B to IC50 for recombinant human MAO-A.
In data set [6] the test system is PC-12. The data set can be described thus: Cytotoxicity against rat PC12 cells assessed as decrease in cell viability at 100 uM after 24 hrs by MTT assay. In kind it is cell-based. To be noted: pc-12, 24 h.
Data set [7] is described as follows: physchem. To be noted: PAMPA.
For data set [8], the target named is T2, Amine oxidase [flavin-containing] A (Homo sapiens, UniProt P21397).
T2 sequence (P21397 whole entry): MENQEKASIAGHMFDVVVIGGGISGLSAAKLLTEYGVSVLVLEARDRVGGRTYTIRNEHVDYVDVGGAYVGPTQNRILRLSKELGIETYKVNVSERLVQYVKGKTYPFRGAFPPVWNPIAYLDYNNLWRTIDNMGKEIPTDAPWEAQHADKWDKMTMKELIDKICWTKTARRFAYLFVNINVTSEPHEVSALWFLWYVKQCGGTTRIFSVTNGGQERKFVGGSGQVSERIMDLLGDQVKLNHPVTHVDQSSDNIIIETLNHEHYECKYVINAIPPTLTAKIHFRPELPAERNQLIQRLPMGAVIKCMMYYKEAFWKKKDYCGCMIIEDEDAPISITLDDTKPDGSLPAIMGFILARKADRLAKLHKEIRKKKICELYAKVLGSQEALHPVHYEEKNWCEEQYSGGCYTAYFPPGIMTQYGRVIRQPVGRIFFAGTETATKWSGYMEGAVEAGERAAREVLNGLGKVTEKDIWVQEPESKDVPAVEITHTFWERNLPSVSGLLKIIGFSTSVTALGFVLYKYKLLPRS
The data set can be described thus: Inhibition of recombinant human MAO-A expressed in baculovirus infected BTI insect cells using kynuramine as substrate after 30 mins by fluorescence assay.

Data set [9] can be described thus: Selectivity index, ratio of IC50 for equine serum BuChE to IC50 for electric eel AChE.
The nature of data set [10]: Inhibition of rat serum BuChE using butyrylthiocholine chloride as substrate after 15 mins by Ellman's method. In a few lines: (§1)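 Ellman assay. Equine serum or rat serum BuChE pre-incubated with test compound at various concentrations (DMSO <1%) in 0.1 M phosphate buffer pH 8.0 for 15 min at 37°C. DTNB (0.2%) added, absorbance read at 412 nm. Inhibition % = (1−Ai/Ac)×100. IC50 is the mean of three independent experiments, each run in triplicate.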

In data set [11] the target is T3, Amine oxidase [flavin-containing] B (Homo sapiens, UniProt P27338).
T3 sequence (P27338 whole entry): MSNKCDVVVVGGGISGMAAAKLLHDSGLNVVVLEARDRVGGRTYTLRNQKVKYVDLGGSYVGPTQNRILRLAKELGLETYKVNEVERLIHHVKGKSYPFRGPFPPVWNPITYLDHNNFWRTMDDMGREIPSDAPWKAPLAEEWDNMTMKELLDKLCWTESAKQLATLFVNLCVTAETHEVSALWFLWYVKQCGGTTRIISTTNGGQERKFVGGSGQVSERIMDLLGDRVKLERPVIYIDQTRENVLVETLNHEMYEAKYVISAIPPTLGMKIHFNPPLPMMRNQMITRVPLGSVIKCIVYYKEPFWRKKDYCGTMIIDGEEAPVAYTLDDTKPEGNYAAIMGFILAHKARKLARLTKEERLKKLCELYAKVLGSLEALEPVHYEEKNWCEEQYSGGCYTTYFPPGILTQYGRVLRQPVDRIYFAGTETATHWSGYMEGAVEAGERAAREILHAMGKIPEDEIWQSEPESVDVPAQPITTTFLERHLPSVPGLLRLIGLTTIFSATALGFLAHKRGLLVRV
The data set can be described thus: biochemical. In kind it is cell-based.

The subject of data set [12] is PC-12. The data set can be described thus: Cytotoxicity against rat PC12 cells assessed as decrease in cell viability up to 10 uM after 24 hrs by MTT assay. It is filed as cell-based. The settings on record: pc-12, 24 h. A general note: Tetrazolium dyes change colour on reduction, which living cells bring about.
Data set [13] concerns the target Cholinesterase (Equus caballus, UniProt P81908). The data set can be described thus: Inhibition of equine serum BuChE using butyrylthiocholine chloride as substrate after 15 mins by Ellman's method. In a few lines:
as §1

Data set [14] deals with T4, Acetylcholinesterase (Rattus norvegicus, UniProt P37136).
T4 sequence (P37136 whole entry): T1 sequence (whole entry)

For data set [15], the species on record is Rattus norvegicus. Put plainly: Selectivity index, ratio of IC50 for rat serum BuChE to IC50 for 5% rat cortex homogenate AChE.
Data set [16] deals with Acetylcholinesterase (Electrophorus electricus) (UniProt O42275). The data set can be described thus: Mixed type inhibition of electric eel AChE using acetylthiocholine iodide as substrate up to 1 uM preincubated for 15 mins followed by substrate addition by Lineweaver-Burk plot analysis. In outline: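 Purified Electrophorus electricus AChE (0.5 units/mL) in 0.1 M phosphate buffer pH 8.0 with 0.2% DTNB. Three inhibitor concentrations pre-incubated with enzyme for 15 min at 37°C, then acetylthiocholine iodide added at varying concentrations. Hydrolysis followed at 412 nm; no-inhibitor controls run in parallel. Weighted least-squares double-reciprocal analysis; Ki taken from the x-intercept of a secondary slope replot.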

For data set [17], the target named is Acetylcholinesterase (Electrophorus electricus, UniProt O42275). The data set can be described thus: Inhibition of electric eel AChE using acetylthiocholine chloride as substrate after 15 mins by Ellman's method.
Sequence of Acetylcholinesterase (Electrophorus electricus, UniProt O42275) (O42275 whole entry): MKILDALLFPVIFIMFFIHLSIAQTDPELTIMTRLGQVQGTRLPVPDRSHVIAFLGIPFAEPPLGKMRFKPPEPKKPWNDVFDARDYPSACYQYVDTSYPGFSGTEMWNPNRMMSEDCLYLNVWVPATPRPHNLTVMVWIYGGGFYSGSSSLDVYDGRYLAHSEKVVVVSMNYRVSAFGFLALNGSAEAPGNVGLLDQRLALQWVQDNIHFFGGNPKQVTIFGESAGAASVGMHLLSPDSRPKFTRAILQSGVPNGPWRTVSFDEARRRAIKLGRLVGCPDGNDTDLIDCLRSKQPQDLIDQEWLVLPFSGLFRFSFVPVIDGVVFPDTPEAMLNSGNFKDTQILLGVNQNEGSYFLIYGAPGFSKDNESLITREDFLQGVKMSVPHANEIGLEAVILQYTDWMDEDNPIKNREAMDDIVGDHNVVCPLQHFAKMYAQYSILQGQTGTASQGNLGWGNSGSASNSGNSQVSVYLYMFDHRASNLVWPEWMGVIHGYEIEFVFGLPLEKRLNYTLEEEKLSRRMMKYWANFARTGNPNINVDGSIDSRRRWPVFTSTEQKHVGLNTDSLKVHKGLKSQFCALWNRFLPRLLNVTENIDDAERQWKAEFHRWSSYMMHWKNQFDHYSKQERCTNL

The source made the active and inactive calls. The rule behind the calls is not given here. Bounds are passed on as bounds.

Sequence of Cholinesterase (Equus caballus) (P81908 whole entry): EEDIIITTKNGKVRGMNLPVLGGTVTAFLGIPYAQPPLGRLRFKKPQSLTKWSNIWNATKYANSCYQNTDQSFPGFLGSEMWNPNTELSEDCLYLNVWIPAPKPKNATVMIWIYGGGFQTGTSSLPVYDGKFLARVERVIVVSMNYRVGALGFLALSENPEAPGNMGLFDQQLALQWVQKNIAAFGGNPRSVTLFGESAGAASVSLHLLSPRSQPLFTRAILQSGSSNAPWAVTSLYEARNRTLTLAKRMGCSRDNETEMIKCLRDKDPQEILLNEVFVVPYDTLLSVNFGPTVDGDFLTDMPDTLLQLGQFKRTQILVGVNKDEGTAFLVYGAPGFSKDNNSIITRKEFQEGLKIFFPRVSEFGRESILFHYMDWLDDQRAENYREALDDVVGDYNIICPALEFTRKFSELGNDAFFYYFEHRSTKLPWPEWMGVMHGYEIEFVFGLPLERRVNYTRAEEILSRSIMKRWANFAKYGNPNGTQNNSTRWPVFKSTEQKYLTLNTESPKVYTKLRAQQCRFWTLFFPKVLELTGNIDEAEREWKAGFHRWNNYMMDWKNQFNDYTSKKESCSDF
Sequence of Cholinesterase (P81908 whole entry): as above

Take `O=C1CCc2ccc(O)cc2N1`: the inhibition in data set [1], in data set [2], in data set [3] and in data set [4] was below 5% throughout.

For the molecule `O=C1CCc2ccc(OCCCCCCN3CCC(Cc4ccccc4)CC3)cc2N1`, the Ratio IC50 in data set [5] is 4.7; in data set [9], 4.1; in data set [15] it was 1.9. The Activity was 87.3% in [6] and “Non-Toxic” in data set [12]. This molecule gave a Papp at 18 h, 100 ug/ml in data set [7] of 25.6 ×10⁻⁶ cm/s. The IC50 was determined as 300 nM in [8]; 3600 nM in data set [10]; 1400 nM in data set [11]; 2300 nM in data set [13]; 1900 nM in data set [14]; 560 nM in data set [17]. Moreover, the inhibition result in data set [16] is “Active”.

The term inhibition denotes the percentage by which the read-out fell short of the control. A word on the Papp: it is a coefficient for how fast a substance crosses the barrier. A lower Papp goes with slow passage. Broadly, the IC50 is the concentration that inhibits the measured activity by half.
